Measured values collected from several papers.
Protocols differ between the studies behind these lines.
Effect on: cell growth or viability

| Structure (SMILES) | cell line | technique | time | IC50 |
| --- | --- | --- | --- | --- |
| C#C[C@]1(O)CC[C@H]2[C@@H]3CCC4=Cc5oncc5C[C@]4(C)[C@H]3CC[C@@]21C | GISTT1 | resazurin | 72 h | > 1 µM |
| CC(C)[C@@H](N)c1nc2cc(-c3ccncc3F)sc2c(=O)[nH]1 | COLO 205 | MTT | – | 1.19 µM |
| CC(=O)[C@]1(O)Cc2c(O)c3c(c(O)c2[C@@H](O[C@H]2C[C@H](N)[C@H](O)[C@H](C)O2)C1)C(=O)c1ccccc1C3=O | GISTT1 | – | 72 h | 0.09 µM |
| COc1cc(Nc2nccc(-c3cnn4nc(OC)ccc34)n2)cc(C(F)(F)F)c1 | NCI-H1838 | ATP luminescence | – | > 3 µM |
| CC[C@@H](C)[C@H](N)C(=O)N1Cc2ccccc2C1 | RS4-11 | ATP luminescence | 24 h | 71.1 µM |
| CCN1CCN(c2ccc(Nc3cc(N(C)C(=O)Nc4c(Cl)c(OC)cc(OC)c4Cl)ncn3)cc2)CC1 | MDA-MB-453 | ATP luminescence | 96 h | > 1 µM |
| COc1cc([C@@H]2c3cc4c(cc3[C@@H](O[C@@H]3O[C@@H]5CO[C@@H](c6cccs6)O[C@H]5[C@H](O)[C@H]3O)[C@H]3COC(=O)[C@H]23)OCO4)cc(OC)c1O | GISTT1 | resazurin | 72 h | > 1 µM |
| COc1ccc2oc(C(=O)c3ccccc3)cc2c1-c1ccccc1 | L1210 | – | 48 h | > 50 µM |
| COc1c2ccoc2c(OCC=C(C)C)c2oc(=O)ccc12 | COLO 205 | MTT | 72 h | > 100 µM |
| C[C@@H]1O[C@@H](O[C@H]2C[C@@H](O)[C@]3(CO)[C@H]4[C@H](O)C[C@]5(C)[C@@H](C6=CC(=O)OC6)CC[C@]5(O)[C@@H]4CC[C@]3(O)C2)[C@H](O)[C@H](O)[C@H]1O | GISTT1 | resazurin | 72 h | 0.21 µM |
| O=C1CCc2ncccc2C(=O)Nc2ccccc21 | L6 | – | – | 160 µM |
| COc1ccccc1C(=O)c1cc2c(-c3ccccc3)c(O)ccc2o1 | L1210 | – | 48 h | > 50 µM |
| O=[N+]([O-])c1ccc(Cn2cc(Cn3c4ccccc4c4nc5ccccc5nc43)nn2)cc1 | INS1 | MTT | 24 h | > 100 µM |
| O=c1c(O)c(-c2cc(O)c(O)c(O)c2)oc2cc(O)cc(O)c12 | SCaBER | ATP luminescence | 72 h | 30.3 µM |
| CC(C)=CCC/C(C)=C/COc1ccc2ccc(=O)oc2c1 | COLO 205 | MTT | 24 h | 55.1 µM |
| CC(C)[C@H](N)c1nc2cc(-c3cn[nH]n3)sc2c(=O)[nH]1 | COLO 205 | MTT | – | 3.79 µM |
| O=C1Nc2ccccc2C(=O)CCc2cc(O)ccc21 | L6 | – | – | 84 µM |
| Nc1nc(F)nc2c1ncn2[C@@H]1O[C@H](COP(=O)(O)O)[C@@H](O)[C@@H]1O | GISTT1 | resazurin | 72 h | > 1 µM |
| CO/N=C1\CCc2ccccc2C(=O)Nc2ccccc21 | L6 | – | – | 250 µM |
| N[C@@H](CC(=O)N1CCN(C(c2ccc(F)cc2)c2ccc(F)cc2)CC1)C(=O)N1Cc2ccccc2C1 | RS4-11 | ATP luminescence | 24 h | 28.3 µM |

| Structure (SMILES) | cell line | technique | time | IC50 |
| --- | --- | --- | --- | --- |
| CCOC(=O)c1ccc2c(c1)C(=O)CCc1ccccc1C(=O)N2 | L6 | – | – | 15 µM |
| O=c1c(O[C@@H]2O[C@H](CO)[C@@H](O)[C@H](O)[C@H]2O)c(-c2ccc(O)c(O)c2)oc2cc(O)cc(O)c12 | SCaBER | ATP luminescence | 72 h | 8.66 µM |
| COc1cccc(C(=O)c2cc3c(-c4ccccc4)c(OC)ccc3o2)c1 | L1210 | – | 48 h | 10 µM |
| COc1cc(N(C)CCN(C)C)c(NC(=O)/C=C/C(C)C)cc1Nc1nc(N2CCc3sccc3C2)c2sccc2n1 | NCI-H460 | MTT | – | > 50 µM |
| O=C1Nc2ccccc2C(=O)CCCc2ccccc21 | L6 | – | – | 130 µM |
| O=c1[nH]cc(F)c(=O)[nH]1 | L1210 | – | 48 h | 0.49 µM |
| CCC(=O)Nc1cc(Nc2nc(N3CCc4sccc4C3)c3cccnc3n2)c(OC)cc1N1CCOCC1 | NCI-H460 | MTT | – | > 50 µM |
| O=C(O)c1ccc2c(c1)C(=O)CCc1ccccc1C(=O)N2 | L6 | – | – | 220 µM |
| C=C[C@H]1C[N@@]2CC[C@H]1C[C@@H]2[C@@H](O)c1ccnc2ccc(OC)cc12 | MDCK-II | MTT | 48 h | 267 µM |
| O=C1Nc2ccc(C(F)(F)F)cc2C(=O)CCc2ccccc21 | L6 | – | – | 9 µM |
| CC(C)C[C@H](NC(=O)[C@H](Cc1ccccc1)NC(=O)c1cnccn1)B(O)O | GISTT1 | resazurin | 72 h | < 0.07 µM |
| C=CC(=O)Nc1cc(Nc2nc(N3CCOCC3)c3sccc3n2)c(OC)cc1N(C)CCN(C)C | NCI-H460 | MTT | – | > 50 µM |
| COc1cc(OC)cc(C(=O)c2cc3c(-c4ccccc4)c(O)ccc3o2)c1 | L1210 | – | 48 h | 19 µM |
| COc1cc([C@@H]2c3cc4c(cc3[C@@H](O[C@@H]3O[C@@H]5CO[C@@H](C)O[C@H]5[C@H](O)[C@H]3O)[C@H]3COC(=O)[C@H]23)OCO4)cc(OC)c1O | GISTT1 | resazurin | 72 h | > 1 µM |
| CC(C)[C@H](N)c1nc2cc(-c3ccnnc3)sc2c(=O)[nH]1 | COLO 205 | MTT | – | 5.97 µM |
| O=C(c1ccccc1)c1cc2c(-c3ccccc3)c(O)ccc2o1 | L1210 | – | 48 h | 37 µM |
| CCC1=C[C@@H]2CN(C1)Cc1c([nH]c3ccccc13)[C@@](C(=O)OC)(c1cc3c(cc1OC)N(C)[C@H]1[C@@](O)(C(=O)OC)[C@H](OC(C)=O)[C@]4(CC)C=CCN5CC[C@]31[C@@H]54)C2 | GISTT1 | resazurin | 72 h | 0.23 µM |
| O=C1CCc2ccccc2CC(=O)c2ccccc2N1 | L6 | – | – | > 380 µM |
| COc1ccc(C(=O)c2cc3c(-c4ccccc4)c(O)ccc3o2)cc1 | L1210 | – | 48 h | 1.3 µM |
